The record followed here is ChEMBL document CHEMBL4680377, “Discovery of a Novel Series of Pyridone-Based EP3 Antagonists for the Treatment of Type 2 Diabetes” (ACS Med Chem Lett, 2021).

Data set [1] in a line: Kinetic solubility of compound at pH 2. The class given is physicochemical. Particulars: buffer, read-out: Kinetic_solubility.
The nature of data set [2]: Apparent permeability across apical to basolateral side in dog MDCK cells. The class given is ADME, cell-based, Canis lupus familiaris.
The target in data set [3] is T1, Prostaglandin E2 receptor EP3 subtype (Homo sapiens, UniProt P43115).
T1 sequence (P43115 whole entry): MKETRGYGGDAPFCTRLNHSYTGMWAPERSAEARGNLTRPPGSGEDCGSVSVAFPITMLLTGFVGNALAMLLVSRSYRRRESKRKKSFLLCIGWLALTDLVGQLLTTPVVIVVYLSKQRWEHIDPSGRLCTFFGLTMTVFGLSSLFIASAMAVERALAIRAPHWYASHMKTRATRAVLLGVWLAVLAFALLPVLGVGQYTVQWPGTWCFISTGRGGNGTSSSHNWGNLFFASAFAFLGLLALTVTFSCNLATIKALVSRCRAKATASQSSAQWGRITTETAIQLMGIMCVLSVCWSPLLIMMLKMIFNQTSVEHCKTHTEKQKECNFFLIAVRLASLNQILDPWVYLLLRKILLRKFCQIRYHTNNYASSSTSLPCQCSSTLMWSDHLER
The data set can be described thus: Antagonist activity at human EP3 expressed in CHO cells assessed as suppression of sulprostone-induced inhibition of forskolin induced cAMP production measured after 30 mins by HTR-FRET assay. In kind it is functional, cell-based.

Data set [4] is described as follows: Metabolic stability in human liver microsomes assessed as intrinsic clearance half life. In kind it is ADME, Microsome.
The nature of data set [5]: Metabolic stability in rat liver microsomes assessed as intrinsic clearance half life. In kind it is ADME, Microsome. (In general: Microsomes from liver hold many membrane-bound enzymes, among them those of drug oxidation.)
Data set [6] concerns the target T1, Prostaglandin E2 receptor EP3 subtype. The data set can be described thus: Displacement of [3H]-PGE2 from human EP3 expressed in Chem-1 cell membranes incubated for 2 hrs by TopCount scintillation plate reader analysis. More on the design: species or system Membrane. In general terms: Loss of bound radioactivity is the signal in a displacement assay; it reports binding, not function.

Data set [7] can be described thus: Kinetic solubility of compound in PBS buffer. In kind it is physicochemical. To be noted: read-out: Kinetic_solubility.
A short description of data set [8]: Half life in Sprague-Dawley rat at 10 mg/kg, po measured up to 24 hrs by LC-MS/MS analysis. The class given is ADME, organism-based. To be noted: in vivo. Summed up: (§1)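 Sprague-Dawley rats, n = 3 per route, sampled over 24 h. Full PK: iv 2 mg/kg in 20% HPbCD with po 10 mg/kg given either in 0.5% HPMC or in 20% HPbCD, depending on study. Fast PK: po only, 10 mg/kg in 0.5% HPMC.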

Data set [9] can be described thus: Plasma protein binding in rat. In kind it is ADME, cell-free. Particulars: read-out: PPB (converted).
Data set [10] can be described thus: Volume of distribution at steady state in Sprague-Dawley rat at 2 mg/kg, iv measured up to 24 hrs by LC-MS/MS analysis. The class given is ADME, organism-based. Particulars: in vivo, read-out: Vdss. An outline of the steps:
as §1

Data set [11] is described as follows: Clearance in Sprague-Dawley rat at 2 mg/kg, iv measured up to 24 hrs by LC-MS/MS analysis. The class given is ADME, organism-based. To be noted: in vivo. Summed up:
as §1

Data set [12] is described as follows: Plasma protein binding in human. The class given is ADME, cell-free. Particulars: read-out: PPB (converted).
Data set [13] is described as follows: AUClast in Sprague-Dawley rat at 10 mg/kg, po measured up to 24 hrs by LC-MS/MS analysis. More on the design: route oral, dose 10 mg/kg, time <=24. The class given is ADME, organism-based. Particulars: in vivo. Summed up:
as §1

A short description of data set [14]: Cmax in Sprague-Dawley rat at 10 mg/kg, po measured up to 24 hrs by LC-MS/MS analysis. Particulars: in vivo. In kind it is ADME, organism-based. More on the design: route oral, dose 10 mg/kg, time <=24. An outline of the steps:
as §1

Data set [15] is described as follows: Oral bioavailability in Sprague-Dawley rat at 10 mg/kg measured up to 24 hrs by LC-MS/MS analysis. To be noted: in vivo. The class given is ADME, organism-based. An outline of the steps: as §1
Data set [16] deals with T2, Prostaglandin E2 receptor EP3 subtype (Rattus norvegicus, UniProt P34980).
T2 sequence (P34980 whole entry): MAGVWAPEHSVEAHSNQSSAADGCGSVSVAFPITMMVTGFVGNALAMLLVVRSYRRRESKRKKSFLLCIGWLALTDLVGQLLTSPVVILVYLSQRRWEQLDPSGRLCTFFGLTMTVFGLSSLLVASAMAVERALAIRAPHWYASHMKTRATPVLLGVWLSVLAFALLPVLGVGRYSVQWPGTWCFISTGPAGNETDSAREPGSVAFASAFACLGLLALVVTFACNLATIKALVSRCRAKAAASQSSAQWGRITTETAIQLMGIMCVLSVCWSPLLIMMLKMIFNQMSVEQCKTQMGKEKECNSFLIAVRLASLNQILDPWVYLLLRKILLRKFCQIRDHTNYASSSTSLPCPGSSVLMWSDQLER
The data set can be described thus: Binding affinity to rat EP3.

In brackets after ≈: the same amount, converted by molar mass.

Usually Papp A→B stands for how fast a substance crosses the layer from the apical side. The term IC50 denotes the concentration at which inhibition is half-maximal. By half-life is commonly meant how long it takes for the measured level to halve. As usually defined, the Ki is a dissociation constant, usually derived from enzyme kinetics or from competition with a known ligand. As for `CC(C)[C@@H](c1ccc(-c2ccc3cccc(F)c3c2)[nH]c1=O)[C@@H]1OC(=O)NC1=O` (relative stereo), the values for the solubility kinetic in data set [1] and in data set [7] were 6.9 µM (≈ 2.72 µg/mL) and 27.4 µM (≈ 10.8 µg/mL), respectively. The Papp A→B in [2] came out at 3.15 ×10⁻⁶ cm/s. Also, the IC50 in data set [3] was found to be 610 nM. The values for the half-life in [4] and in data set [5] were greater than 3 h and 1.27 h, respectively. The compound also yielded a Ki in [6] of 85 nM.

For orientation: clearance means the volume of plasma or blood freed of the substance per unit of time. Lower therefore signals a low capacity for elimination. As a reminder, the AUC(0-t) is exposure summed from dosing to a finite time, without extrapolation to infinity. Usually Cmax stands for the maximum level reached in the sampled fluid or tissue. In the case of `CCn1ncc2c(F)cc(-c3ccc(C(/C=C4\OC(=O)NC4=O)(CC)CC)c(=O)[nH]3)cc21`, the half-life was 9.8 h in data set [8], greater than 3 h in data set [4] and greater than 3 h in data set [5]. Besides, the solubility kinetic worked out at 21.7 µM (≈ 9.51 µg/mL) in [1] and 30.8 µM (≈ 13.5 µg/mL) in [7]. The fraction unbound in data set [9] is 0.0018; in [12], 0.0011. In addition, the Vd in [10] worked out at 0.24 L/kg. The compound further registered a clearance in data set [11] of 0.93 mL/min/kg. The same compound had an AUC(0-t) at 24 h in data set [13] of 100 µg·h/mL. In data set [14], the concentration peaked (Cmax) at 8740 ng/mL. Moreover, the bioavailability in data set [15] worked out at 54.9%.

Take `CC(C)C(/C=C1\OC(=O)NC1=O)c1ccc(-c2ccc3cccc(F)c3c2)[nH]c1=O` (stereo not drawn): the half-life in [8] was 4.6 h; in data set [4], greater than 3 h; in data set [5], greater than 3 h. Moreover, the figures for the solubility kinetic in data set [1] and in data set [7] were 8 µM (≈ 3.25 µg/mL) and 28 µM (≈ 11.4 µg/mL), respectively. In addition, the fraction unbound in [9] is 0.0001; in data set [12] it was 0.0008. Besides, the Papp A→B in [2] worked out at 9.9 ×10⁻⁶ cm/s. Moreover, in data set [10], the Vd worked out at 0.23 L/kg. Moreover, the clearance in data set [11] stood at 1.06 mL/min/kg. The compound further came in with an AUC(0-t) at 24 h in data set [13] of 159 µg·h/mL. In data set [16], this compound had a Ki of 1 nM. This compound also came in with a Cmax in data set [14] of 24600 ng/mL. For the same compound, in data set [15], the bioavailability turned out to be 97.7%.

As to `CC(C)[C@H](C[C@H]1OC(=O)NC1=O)c1ccc(-c2ccc3cccc(F)c3c2)[nH]c1=O` (relative stereo), the solubility kinetic in data set [1] stood at 24.4 µM (≈ 9.97 µg/mL); in data set [7], 35.4 µM (≈ 14.5 µg/mL). Also, the Papp A→B in data set [2] came out at 10.3 ×10⁻⁶ cm/s. Further, the IC50 in data set [3] was determined as 15 nM. Further, the half-life turned out to be 1.68 h in data set [4] and 0.95 h in [5]. The same compound returned a Ki in data set [6] of 6 nM.

Consider `C/C(=C1/OC(=O)NC1=O)C(c1ccc(-c2ccc3cccc(F)c3c2)[nH]c1=O)C(C)C` (stereo not drawn), for which the figures for the half-life in data set [8], in [4] and in data set [5] were 4 h, greater than 3 h and greater than 3 h, respectively. In addition, the results for the solubility kinetic in [1] and in data set [7] were 12.7 µM (≈ 5.34 µg/mL) and 17.2 µM (≈ 7.23 µg/mL), respectively. Also, the IC50 in data set [3] was determined as 39 nM. The Vd in data set [10] is 1.96 L/kg. In [11], this compound returned a clearance of 15.6 mL/min/kg. Moreover, the Ki in [6] turned out to be 17 nM. For the same compound, in data set [13], the AUC(0-t) at 24 h was found to be 12.7 µg·h/mL. In data set [14], this compound came in with a Cmax of 1230 ng/mL. In addition, in data set [15], the bioavailability is 118%.

As for `CC(C)[C@H](C[C@@H]1OC(=O)NC1=O)c1ccc(-c2ccc3cccc(F)c3c2)[nH]c1=O` (relative stereo), the solubility kinetic was 25.1 µM (≈ 10.3 µg/mL) in data set [1] and 21.1 µM (≈ 8.62 µg/mL) in data set [7]. The figures for the fraction unbound in data set [9] and in [12] were 0.0021 and 0.0032, respectively. Also, the apparent permeability from apical to basolateral (Papp A→B) in [2] stood at 10.8 ×10⁻⁶ cm/s. For the same compound, the concentration for half-maximal inhibition (IC50) in data set [3] was determined as 27 nM. The half-life in [4] turned out to be 2.07 h; in [5], 0.503 h. The same compound yielded a Ki in data set [6] of 8 nM. The compound further had an exposure AUC(0-t) at 24 h in data set [13] of 218 µg·h/mL. This compound also gave a Cmax in data set [14] of 44100 ng/mL.

As for `CC(C)/C(=C1\C(=O)NC(=O)N1C)c1ccc(-c2ccc3cccc(F)c3c2)[nH]c1=O`, the solubility kinetic in data set [1] came to 11.1 µM (≈ 4.5 µg/mL); in data set [7], 22.5 µM (≈ 9.12 µg/mL). Further, in [2], the apparent permeability from apical to basolateral (Papp A→B) came out at 6.85 ×10⁻⁶ cm/s. For the same compound, the IC50 in data set [3] amounted to 350 nM. Further, the half-life in data set [4] and in data set [5] was greater than 3 h in each case. Further, in data set [6], the Ki is 85 nM.

In the case of `CC(C)[C@@H](c1ccc(-c2ccc3cccc(F)c3c2)[nH]c1=O)[C@H]1OC(=O)NC1=O` (relative stereo), the solubility kinetic in data set [1] was 5.4 µM (≈ 2.13 µg/mL); in data set [7], 31.6 µM (≈ 12.5 µg/mL). Also, the Papp A→B in data set [2] is 9.14 ×10⁻⁶ cm/s. For the same compound, the concentration for half-maximal inhibition (IC50) in data set [3] turned out to be 92 nM. For the same compound, the half-life in [4] was greater than 3 h; in data set [5], 1.93 h. Besides, the Ki in [6] stood at 27 nM.

`CCC(/C=C1\OC(=O)NC1=O)(CC)c1ccc(-c2ccc3cccc(F)c3c2)[nH]c1=O`: the solubility kinetic stood at 13.5 µM (≈ 5.68 µg/mL) in [1] and 32.6 µM (≈ 13.7 µg/mL) in data set [7]. For the same compound, the half-life was 0.948 h in data set [4] and greater than 3 h in data set [5]. In data set [13], this compound returned an AUC(0-t) at 24 h of 327 µg·h/mL. This compound also came in with a Cmax in [14] of 58100 ng/mL.
